CSC inhib = cancer stem cell inhibition. AID 2717. 1.1% of 300,000 active. inhibition, % at 7.5 µM. cancer stem cell-like cells viability, luminescence; in the data active = inhibition above about 75%; inconclusive = no clear call, values can overlap the other calls; tested in HMLE shEcad cells
HIF act = HIF pathway transcriptional activation. U2OS HRE-luciferase reporter, luminescence; normalized: DMSO 0%, desferrioxamine 100%. 0.32% of 300,000 active. AID 1910. activation, % at 7.5 µM (by protocol);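 active = mean activation of at least 10% of the iron chelator positive control signal, with at least half of replicates also reaching 10%; inconclusive = mean and replicate majority disagree about reaching 10%; inactive = mean and most replicates under 10%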
Calb FLC = C. albicans growth modulation with fluconazole; 0.57% of 300,000 active; growth inhibition, % (concentration not given with the values); C. albicans CaCi-2 (fluconazole-resistant clinical isolate) + fluconazole, Alamar Blue growth, 48 h;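 active = growth inhibition above about 58% in most replicates, limit read from the data, passing the limit was not always enough; inconclusive = exactly half the replicates above a set limit; inactive = most replicates below a set limit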;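 note: all wells also contain fluconazole at 8 µg/ml as a sub-toxic cotreatment; 0% = median of DMSO wells and 100% = median of geldanamycin control wells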
PolyA inh = yeast polyadenylation inhibition; AID 1875; S. cerevisiae SKY197-pL101 polyadenylation reporter, beta-gal luminescence; efflux-impaired pdr1/pdr3 knockout yeast; score 100 = 6 SD above DMSO; 0.02% of 300,000 active; activity score, % at 12 µM;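 active = lowest replicate activity score at least 50, where 100 means six control SD above control mean; inconclusive = lowest score under 50 but half or more replicates reach 50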;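 note: yeast exposed to compound for 9 h at 30 °C; higher score means more reporter readthrough which indicates perturbed polyadenylation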
T cruzi repl = T. cruzi replication inhibition. T. cruzi beta-gal in NIH3T3, luminescence, 90 h. inhibition, % (concentration not given with the values). 1.4% of 300,000 active. AID 1885;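 active = mean inhibition across valid replicates above about 55%, limit read from the data; inconclusive = mean below that limit but half or more replicates reach it; inactive = mean below it, under half of replicates reach it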;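 note: signal also drops with host cell toxicity which is not excluded here; 0% = plate median of DMSO wells and 100% = zero luminescence signal; higher percent means less beta-gal luminescence so fewer parasites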
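Test system: β-gal T. cruzi (Tulahuen C4) inside NIH/3T3 cells / Quantity: 5,000 cells/well / Measured by: luminescence from GalScreen with 0.05% NP40, read after 60 min / Medium: DMEM plus 2% FBS / Measure: parasite load inhibition, % / Reagent: Tulahuen C4 trypomastigotes, 5000/well / Schedule: co-culture of at least 90 h after 3 h attachment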
Beta cell apopt = beta cell apoptosis inhibition. protection from apoptosis, % (no concentration beside the values). AID 435005. INS-1E cytokine-induced death, ATP luminescence, 48 h; percent of positive-control rescue, neutral wells zero. 0.8% of 300,000 active;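 active = Every replicate reaches about 75%, or at least half do and their mean reaches it too, limit read from the data; inconclusive = At least half of replicates reach the limit but their mean does not; inactive = Under half of replicates reach the limit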;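 note: 0% = cytokine-treated negative control wells and 100% = positive control rescue; higher means more ATP so stronger rescue from cytokine killing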
* = called active by the depositor; u = inconclusive; x = not tested or not shown; + = active, no number. An excerpt weighted towards active compounds, which were near 3.1% of everything screened.

SMILES	CSC inhib	HIF act	Calb FLC	PolyA inh	T cruzi repl	Beta cell apopt
Cc1cc(Cl)ccc1OCc1cn2cccnc2n1	-16	4	61*	-1	-11	2
CC(C)[n+]1ccn(C2=C([O-])c3ccccc3C(=O)/C2=N\S(=O)(=O)c2ccccc2)c1	4	-1	26	16	-2	54
COc1ccccc1OCc1nnc(SCC(=O)NCc2ccco2)n1-c1ccccc1	-8	423*	4	4	6	-1
Cc1cccc(NC(=O)C2CC(=O)NC(Nc3nc4ccccc4s3)=N2)c1 (stereo not drawn)	-4	99*	7	23	2	-7
Cc1ccn2c(=O)nc(SCC(=O)NCCc3ccccc3)nc2c1	-3	0	-8	-20	-13	x
COc1cc(/C=C(/C#N)c2nc3ccccc3[nH]2)ccc1OCC(=O)Nc1ccccc1C	83*	x	x	x	x	3
CCN(Cc1ccccc1)S(=O)(=O)c1ccc(C(=O)N(CCCN(C)C)c2nc3c(C)c(C)ccc3s2)cc1	-3	-56	36	12	60*	x
O=C(Nc1cccnc1Cl)c1cccs1	-5	1	17	0	-4	4
COc1ccc(Cc2noc(CN3CCN(Cc4cccc(Cl)c4)CC3)n2)cc1OC	2	0	u	10	60*	3
COC(=O)Cc1c[nH]c2cccc(OCC(O)CN(Cc3ccc([N+](=O)[O-])cc3)C(C)(C)C)c12 (stereo not drawn)	0	0	-4	-9	65*	x
Cc1cc(NC(=O)c2cccs2)n(-c2nc3ccccc3[nH]2)n1	54	0	4	-5	58*	50
CCCN(CC(=O)Nc1ccccc1OC)C(=O)c1ccc(=O)[nH]c1	-8	0	-7	-11	-9	-11
CN(C)S(=O)(=O)c1ccc(C(=O)Nc2ccn(C)n2)cc1	-1	1	6	10	-2	-2
Cc1cc(C)c(C)c(C(=O)CSc2nnc(-c3ccc4[nH]c(C)c(C)c4c3)o2)c1C	12	0	-8	9	55*	19
COc1ccc(F)cc1C(=O)C1CCCN(C(=O)c2ccc(C(C)=O)s2)C1 (stereo not drawn)	x	0	-9	21	0	x
CCN(CC)CCNCc1ccc(-c2ccc(Cl)cc2)o1	79*	0	-14	-5	31	-3
CCOC(=O)C1=C(O)C(=O)NC(c2ccccc2)=C(OC2CCCCC2)C1	0	0	-11	11	6	1
CCCCn1c(SCC(=O)N(C)C)nnc1-c1ccncc1	-11	0	7	7	-10	1
CCCCN(C)CC(O)Cn1cc(/C=C/C(=O)c2ccc(C)cc2)c2ccccc21 (stereo not drawn)	82*	1	10	16	u	10
C=C1CCN([C@@H](CC(C)C)C(=O)Nc2nc3ccc(Cl)cc3s2)S(=O)(=O)c2ccccc21	102*	2	19	12	10	1
Cc1cccc(OCCCSc2nc3ccccc3[nH]2)c1	9	0	36	2	7	0
Cn1cc(CC(=O)N2CCN(c3ccc(Cl)cc3)CC2)c2ccccc21	-3	42*	1	0	10	x
CC(=O)c1ccc(NC(=O)C2=CC(c3ccco3)=NS(=O)(=O)N2C)cc1	10	1	4	-9	-16	-3
Fc1ccc(Nc2c3c(nc4ccccc24)CCC3)cc1	x	-1	49	-7	58*	x
Cc1cc(O)c(C(=O)/C=C/c2ccc(Cl)cc2)c(=O)o1	23	2	-3	-4	-3	-1
SMILES	CSC inhib	HIF act	Calb FLC	PolyA inh	T cruzi repl	Beta cell apopt
Cc1ccc(C(=O)NC(=C(Cl)Cl)S(=O)(=O)c2ccc(Cl)cc2)cc1	-4	2	-11	-18	-17	-7
Oc1ccc2ccccc2c1CN1CCN(c2ccccc2)CC1	-5	1	31	13	-13	-3
NS(=O)(=O)c1ccc(CCNC(=O)c2ccc(NC3=NC4CS(=O)(=O)CC4S3)cc2)cc1 (stereo not drawn)	-8	0	5	-5	-7	-2
N#Cc1ccc(-c2ccc(Cl)cc2)nc1SCC(=O)c1cccc(Cl)c1	10	-4	-4	9	6	91*
COc1cccc2sc3ccc(C#CC4(N)CCCCC4)cc3c(=O)c12	47	3	-12	2	23	10
CN(C)CCN(C(=O)c1ccc2c(c1)OCCO2)c1nc2ccc(Cl)cc2s1	3	3	-9	u	57*	-10
O=C(O)CCCCCn1c(O)c(C=C2N=c3ccccc3=N2)sc1=S	-9	1	83*	-4	1	x
Cc1nc(C)c(-c2ccc(SCc3ccccc3F)nn2)s1	15	3	-2	-16	1	-4
O=C(NCc1cccnc1)/C(=C\c1ccc(-c2ccc(Br)cc2)o1)S(=O)(=O)c1ccccc1	10	-2	3	-3	30	107*
COc1ccc(NC(=O)c2cccc(Oc3ccc([N+](=O)[O-])cc3Cl)c2)cc1	48	1	-2	23	2	-1
CCN(CC)S(=O)(=O)c1ccc(C)c(NC(=O)Cn2cnc3cc([N+](=O)[O-])ccc3c2=O)c1	4	0	-6	-12	85*	0
CCc1ccc(OCC(O)CN2CCC(CN3C(=O)c4cccc5cccc(c45)C3=O)CC2)cc1 (stereo not drawn)	45	-64	-11	-3	56*	1
Cc1ccc(OCCOc2ccc(Cl)cc2Cl)c([N+](=O)[O-])n1	8	3	20	-18	7	5
C=C[C@H](CC(C)C)N(Cc1ccccc1)S(=O)(=O)N(Cc1ccc(OC)cc1)[C@H](C=C)CC(C)C	5	x	x	x	x	115*
COc1cc(CNCCc2c[nH]c3ccccc23)ccc1OCc1ccc(F)cc1	+	0	u	-10	53	31
Cc1ccc(C(=O)N/C(=C\c2ccc(-c3ccc(Br)cc3)o2)C(=O)NCCCN(C)C)cc1	u	-1	11	0	77*	100*
Cn1c(-c2ccccc2)c(C(=O)CCl)c2ccccc21	x	-7	45	-37	71*	x
Cc1ccc(N2NC(=O)/C(=C\c3cc4c(cc3[N+](=O)[O-])OCO4)C2=O)cc1C	88*	0	2	2	7	3
CCOC(=O)c1sc(-c2ccc(Cl)cc2Cl)nc1O	-3	0	10	-22	-1	-4
COCCN(C(=O)COC(=O)CCOc1cccc(C)c1)c1c(N)n(Cc2ccccc2)c(=O)[nH]c1=O	0	0	6	-6	-4	-5
Cc1ccccc1C(=O)NNC(=S)NC(=O)c1ccc(Cl)cc1Cl	x	0	91*	-53	-28	x
COc1ccccc1C(=O)NC(=S)Nc1ccccc1N1CCCC1	-4	1	13	11	15	x

Screening results (PubChem BioAssay)
